# Only some compounds are listed: those with a hit (about 3.8% of all), similar ones and a draw of the others.
# Kir21 block – inhibitors of mouse Kir2.1 inward-rectifier potassium channel; B-score at 10 µM; HEK293-Kir2.1, FluxOR thallium flux fluorescence; active compounds read low; 310,000 compounds, 0.85% hits;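 active = fluorescence ratio B-score at or below minus 3 SD of library scores, with starting-brightness B-score within 2 SD, cut at about -4.2 in these data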;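 also: channel flux triggered by added potassium and thallium sulfate stimulus; B-score of peak minus minimum fluorescence over baseline after thallium stimulus; more negative B-score means stronger Kir2.1 block with less thallium influx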
# KCNK9 inh – KCNK9 potassium channel inhibitors, primary screen, HEK293 cells, thallium flux; Potassium channel subfamily K member 9 (Homo sapiens), Q9NPC2; FluxOR thallium flux fluorescence; active compounds read low; B-score at 10 µM; 310,000 compounds, 1.2% hits;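 active = ratio B-score over 3 SD below the library mean, with starting fluorescence within 5 SD of its mean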;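 also: negative B-score means less thallium flux so channel inhibition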
# Target sequence (Q9NPC2 whole entry, looked up): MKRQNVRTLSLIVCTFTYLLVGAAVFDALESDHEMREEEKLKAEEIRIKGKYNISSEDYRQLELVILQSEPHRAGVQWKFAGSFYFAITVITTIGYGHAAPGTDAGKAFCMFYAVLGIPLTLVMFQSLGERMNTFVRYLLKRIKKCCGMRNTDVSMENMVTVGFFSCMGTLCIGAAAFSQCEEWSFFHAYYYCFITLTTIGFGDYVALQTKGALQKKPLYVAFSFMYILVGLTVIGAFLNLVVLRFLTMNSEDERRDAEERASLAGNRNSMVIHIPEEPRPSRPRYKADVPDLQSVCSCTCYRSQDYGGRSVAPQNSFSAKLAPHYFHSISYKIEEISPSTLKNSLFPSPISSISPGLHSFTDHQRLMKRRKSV
# KCNQ1 pot – potentiators or activators of KCNQ1 channel, primary screen, cell-based, thallium flux, high-throughput; CHO-K1 KCNQ1, thallium flux FluxOR fluorescence; active compounds read high; B-score at 10 µM; 310,000 compounds, 0.35% hits;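 active = fluorescence ratio B-score, a plate-corrected score, at least three library SD, with initial intensity B-score within 5 SD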
#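 assay system = KCNQ1-transfected CHO-K1 cells | medium = assay buffer with matched DMSO | probe or stimulus = depolarizing K+/Tl+ stimulus, K2SO4 and Tl2SO4 each 12.5 mM in 5x stock | dosing = single dose | incubation = dye 90 min, compound 20 min, room temperature | detection = kinetic FluxOR fluorescence, 10 s baseline plus 110 s post-stimulus | evaluation = ratio B score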
# KCNQ1 block – inhibitors of human KCNQ1 channel, primary screen, cell-based, thallium flux, high-throughput; Potassium voltage-gated channel subfamily KQT member 1 (Homo sapiens), P51787; B-score at 10 µM; CHO-K1 KCNQ1, FluxOR thallium flux fluorescence; active compounds read high; 310,000 compounds, 1.3% hits;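 active = compounds whose thallium flux B-score, printed positive for inhibition, exceeds three library SD while starting fluorescence stays within three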;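 also: channel opened by potassium depolarization with thallium stimulus after 20 min compound exposure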
# hERG rescue – hERG rescue from dofetilide block, primary screen, cell-based, CHO-hERG, FluxOR thallium flux, dofetilide IC70; activation (rescue from dofetilide block), less the hit threshold, % at 10 µM; Voltage-gated inwardly rectifying potassium channel KCNH2 (Homo sapiens), Q12809; 310,000 compounds, 0.51% hits; dofetilide IC70 present;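 active = activation above the mean of controls blocked by dofetilide plus 5 SD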;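 also: thallium influx through hERG after potassium depolarization seen as dye fluorescence rise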
# KCNK3 inh – human KCNK3 channel inhibitors, primary screen, CHO cells, FluxOR thallium flux, B-score; Potassium channel subfamily K member 3 (Homo sapiens), O14649; FluxOR fluorescence; active compounds read low; B-score at 10 µM; 340,000 compounds, 0.84% hits; AID 602410, 2012;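 active = B-score under library mean minus 4 SD, starting fluorescence ratio at most library mean plus 5 SD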;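 also: more negative B-score means stronger inhibition of thallium flux through KCNK3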
# * hit, by the source's call; i = inactive; / = no result given.
SMILES,Kir21 block,KCNK9 inh,KCNQ1 pot,KCNQ1 block,hERG rescue,KCNK3 inh
CCOc1ccc(C(=O)Oc2ccc(NC(C)=O)cc2)cc1,0.09,i,i,i,-8.7,/
COc1ccc(CCC(=O)Nc2ccc(OC)c(S(=O)(=O)N3CCCCC3)c2)cc1,/,/,/,/,/,i
O=C(NC(=S)Nc1ccc(N2CCCCC2)cc1)c1cccs1,2.45,i,9*,i,-4.3,i
Cn1nc(C(F)(F)F)c(-c2cccc(C(F)(F)F)c2)c1NC(=O)Nc1ccc(F)cc1,-1.15,i,i,i,-4.3,i
Cc1ccc(C(=O)N2CCCC(C(=O)c3ccc(Cl)cc3C)C2)cn1 (configuration not stated),-2.22,i,i,i,-3.7,i
CCCCCCc1cc2cc(C(N)=O)c(=N)oc2cc1O,-16.7,i,i,29*,-58.9,/
CCCNC(=O)CN1C(=O)NC(c2ccccc2)(c2ccccc2)C1=O,0.12,i,i,i,-4.6,i
Cc1ccc(-c2ocnc2C(=O)N2CCOCC2)cc1,0.79,i,i,i,-4.0,i
COC(=O)c1c(NC(=O)C(=O)NCCCN2CCOCC2)sc2c1CCCC2,-4.98*,i,i,i,-12.4,i
Cc1ccsc1/C=C/C1=Cc2c(sc(NC(=O)CSc3n[nH]c(N)n3)c2C#N)C(C)(C)C1,-1.36,i,i,8*,-17.2,i
CC(Sc1nnc2ccccn12)C(N)=O (configuration not stated),-0.69,i,i,i,5.0*,i
C=CCc1ccc(OCCCNCc2ccccc2)c(OC)c1,-8.02*,i,i,i,-1.3,i
C=CCN(CC=C)C(=S)NC(=O)c1ccc(OC)c(Br)c1,0.51,i,32*,i,33.3*,i
Cc1occc1C(=O)/C(C#N)=C/c1ccc(O)c(Br)c1,-1.23,i,i,11*,-24.6,i
COc1ccc(C(=O)N=c2sc3c(C)ccc(OC)c3n2C)cc1,-0.42,-7.02*,i,i,-10.2,i
Cc1cc(C)nc(SCc2ccc(C(=O)N/N=C/c3ccco3)cc2)n1,-4.32*,i,i,i,-7.6,i
COc1ccc2nc(NC(=O)C(NS(=O)(=O)c3cccc4nsnc34)C(C)C)sc2c1 (configuration not stated),/,/,/,/,/,i
COc1ccc(S(=O)(=O)Oc2ccc(C(=S)N3CCOCC3)cc2OC)cc1,0.07,i,i,i,-8.0,i
COc1ccc([C@H]2/C=C\CN(Cc3ccc(N(C)C)cc3)[C@@H](C)C(=O)N2Cc2ccc(F)cc2)cc1,1.04,i,i,i,-12.9,i
Cc1ccc(-c2nc(N)s[n+]2-c2ccccc2)cc1,-3.56,i,i,i,10.4*,i
O=C(OCCNc1nc(-c2ccccc2)nc2ccccc12)c1cccnc1,-1.48,i,i,i,-16.2,i
CCN(Cc1ccccc1)S(=O)(=O)c1ccc(C(=O)N(CCCN(C)C)c2nc3cc4c(cc3s2)OCCO4)cc1,0.24,i,i,7*,-29.1,i
CC(C)C[C@H]1CN=C(Nc2ccccc2)N1CCCC1CCCCC1,-3.17,i,i,i,-22.9,i
CCC(C)NCCOc1ccc(C(C)(C)c2ccccc2)cc1 (configuration not stated),-11.5*,i,i,i,-10.8,i
O=c1[nH]sc2ccccc12,-3.13,i,13*,i,-7.5,i
SMILES,Kir21 block,KCNK9 inh,KCNQ1 pot,KCNQ1 block,hERG rescue,KCNK3 inh
Cc1cccc(Nc2nc(N)c([N+](=O)[O-])c(NCc3ccco3)n2)c1,0.02,i,i,6*,-4.6,i
O=C(NCC1CCCN(Cc2ccc3nonc3c2)C1)c1cccc(C(F)(F)F)c1 (configuration not stated),-0.16,i,i,i,-12.8,i
COc1cc(/C(C)=N\NC(=O)CSc2nc3ccccc3n2C)ccc1O,-1.22,i,i,i,-7.8,i
COc1ccc(CNC2CCCc3ccccc32)cc1OC (configuration not stated),0.25,i,i,i,-11.2,i
COc1ccc(CCNC(=O)c2cccnc2Cl)cc1OC,1.32,i,i,i,-11.1,i
CCC(C)Sc1cccc(-c2nc3cc(C)ccn3c2NCc2ccccc2)c1 (configuration not stated),-1.36,i,i,8*,-5.5,i
CN(CCCN1CCOCC1)C(=O)c1cc(COc2c(F)cccc2F)on1,-0.97,i,i,i,-6.5,i
CN(C(=S)NC(=O)c1ccccc1Br)C1CCCCC1,0.87,i,13*,i,2.0,i
Cc1nn(-c2ccc(Cl)cc2)c(=O)c2ccccc12,-0.66,i,i,i,-17.5,i
Cc1ccc(CN2C(=O)NC(Cc3c[nH]c4ccccc34)C2=O)cc1 (configuration not stated),-4.34*,i,i,i,-14.7,i
CC(NC(=O)NC1CCCCC1)c1ccccc1 (configuration not stated),0.55,i,i,i,7.3*,i
CCn1nc(NS(=O)(=O)c2ccc([N+](=O)[O-])cc2)c2cc3cccc(C)c3nc21,2.9,i,i,9*,-6.6,i
O=C(c1sc2ccccc2c1Cl)N(Cc1ccccc1Cl)C1CCS(=O)(=O)C1 (configuration not stated),0.93,-6.79*,i,i,-6.1,i
COc1ccc(OC)c(NC(=O)c2[nH]c(C)c(C(C)=O)c2C)c1,0.98,i,i,i,-12.6,i
COc1ccc(NC(=O)CN2C(=O)NC(c3ccccc3)(c3ccccc3)C2=O)cc1,-1.6,i,i,i,-6.1,i
CCN(CC)C(=S)NC(=O)c1ccc(OC)c(Br)c1,-0.04,i,8*,i,2.6,i
COc1cc(OC)c(C2=NOC(C(=O)N3CCc4ccccc4C3)C2)cc1Cl (configuration not stated),0.44,i,i,i,-13.4,i
Cc1ccc(NC(=S)NCC2CCN(C(C)c3ccccc3)C2)cc1 (configuration not stated),-0.39,i,i,i,-10.2,i
